Results on 2 molecules are retold here after ChEMBL document CHEMBL3352791, “Thioaryl naphthylmethanone oxime ether analogs as novel anticancer agents” (J Med Chem, 2014).

One series concerns Ishikawa. Kind of series: Antiproliferative activity against human ER-positive Ishikawa cells after 24 hrs by MTT assay. It is filed as functional, cell-based. As to conditions: ishikawa.
Series [1] deals with MDA-MB-231. Kind of series: Cell cycle arrest in human […] cells assessed as accumulation at G2 phase at 2.5 uM by propidium iodide staining by FACS analysis (reference value: 22.74%). It is filed as functional.
Series [2] relates to MDA-MB-231. Kind of series: Cell cycle arrest in human […] cells assessed as accumulation at S phase at 5 uM by propidium iodide staining by FACS analysis (reference value: 13.72%). It is filed as functional. On the technique in general: In flow cytometry, cells or beads pass a laser one at a time.
A further series has as its system Mus musculus. Kind of series: Toxicity in human MCF7 cells xenografted in NIH-3 mouse assessed as changed in body weight at 8 mg/kg, po for 29 days relative to control. Type of series: organism-based. On the set-up: dose 8 mg/kg, route oral. As to conditions: in vivo, 696 h. (In xenograft studies the graft and the host belong to different species.)
The test system of series [3] is MCF7. Kind of series: Antitumor activity against human MCF7 cells xenografted in NIH-3 mouse assessed as reduction in tumor volume at 16 mg/kg, po for 25 days relative to control. It is filed as functional. The note with it: MCF7, 600 h.
Series [4] relates to MCF7. As to the kind of experiment: Antitumor activity against human MCF7 cells xenografted in NIH-3 mouse assessed as increase in TUNEL positive cells at 16 mg/kg, po for 25 days relative to control. Type of series: functional.
In series [5] the target is Ribosomal protein S6 kinase beta-1 (Homo sapiens) (UniProt P23443). Kind of series: Inhibition of p70S6K (unknown origin) at 10 uM. Put shortly:
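Cell-free kinase profiling was run as a standard 33P-ATP-based in vitro kinase assay.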

The target in series [6] is cGMP-specific 3',5'-cyclic phosphodiesterase (Canis lupus familiaris) (UniProt O77746). As to the kind of experiment: Inhibition of PDE5 CAT (unknown origin) activity at 1 to 10 uM. The note with it: Homo sapiens. A digest of the protocol: (§1)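 Recombinant PDE isoform activity was read by fluorescence polarization. A binding reagent complexes with the nucleotide monophosphate that the phosphodiesterase generates from cAMP/cGMP, and this raises the polarization of the labelled substrate. Reference standards were PDE1A3 10µM IBMX, PDE2A3 1nM BAY 60-7550, PDE3CAT 1µM cilostazol, PDE4CAT rolipram, PDE5CAT 0.1µM sildenafil, PDE7A […], PDE8A1 10µM BRL-50481, PDE9A1 1µM SB 36216 and PDE11A1 dipyridamole.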

Series [7] deals with High affinity cAMP-specific and IBMX-insensitive 3',5'-cyclic phosphodiesterase 8A (Homo sapiens) (UniProt O60658). As to the kind of experiment: Inhibition of PDE8A1 (unknown origin) activity at 1 to 10 uM. Put shortly:
as §1

For series [8], the target named is Epidermal growth factor receptor (Homo sapiens) (UniProt P00533). Kind of series: Inhibition of EGF-induced EGFR phosphorylation at Tyr1068 in human MCF7 cells at 0.5 uM by ELISA. Type of series: cell-based. In general terms: ELISA stands for enzyme-linked immunosorbent assay.
Series [9] has as its target Plasminogen activator inhibitor 1 (Homo sapiens) (UniProt P05121). As to the kind of experiment: Inhibition of basal level PAI-1 phosphorylation in human MDA-MB-231 cells at 1 uM by ELISA. Type of series: cell-based.
In series [10] the target is Focal adhesion kinase 1 (Homo sapiens) (UniProt Q05397). Kind of series: Inhibition of basal level FAK phosphorylation at Tyr397 in human MDA-MB-231 cells at 1 uM by ELISA. It is filed as cell-based.
Series [11] relates to MDA-MB-231. As to the kind of experiment: Antiproliferative activity against human […] cells at 2.5 to 7.5 uM by annexin V-FITC/propidium iodide staining-based flow cytometric analysis. It is filed as functional, cell-based.
Series [12] deals with MDA-MB-231. As to the kind of experiment: Induction of apoptosis in human […] cells assessed as caspase 3 activation at 2.5 to 7.5 uM by Caspase-Glo assay. It is filed as functional, cell-based. A digest of the protocol:
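Caspase-8, -9 and -3 activities measured with Caspase-Glo 8, 9 and 3 kits; mean ± SEM from three independent experiments.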

Series [13] concerns MCF7. As to the kind of experiment: Induction of apoptosis in human […] cells. It is filed as functional, cell-based.
Series [14] has as its system MCF7. Kind of series: Cytotoxicity against human […] cells assessed as cell viability at 5 uM by MTT assay in presence of z-LEHD-FMK caspase-9 inhibitor. Type of series: functional, cell-based. Put shortly: (§2)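 Cells seeded 1×10^4/well in DMEM with 10% FBS, adhered overnight, serum-starved 4 h; pre-incubated 2 h with Z-IETD-FMK or Z-LEHD-FMK (10µM each), then 5μM compound for a further 24 h; viability by MTT.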

Series [15] relates to MDA-MB-231. Kind of series: Cytotoxicity against human […] cells assessed as cell viability at 5 uM by MTT assay in presence of z-LEHD-FMK caspase-9 inhibitor. It is filed as functional, cell-based. Put shortly: as §2
Series [16] deals with MDA-MB-231. Kind of series: Inhibition of MTA expression in human MDA-MB-231 cells at 1 uM after 24 hrs by qPCR analysis. Type of series: functional, cell-based. A digest of the protocol:
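MDA-MB-231 cells treated at 1µM. Transcript levels measured by qPCR with GAPDH as internal control.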

The test system of series [17] is MDA-MB-231. As to the kind of experiment: Inhibition of CDC42 protein expression in human MDA-MB-231 cells at 1 uM after 24 hrs by ELISA. Type of series: functional, cell-based. Put shortly:
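MDA-MB-231 cells treated at 1µM for 24 h. CDC42 protein measured with a G-LISA ELISA kit.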

Series [18] relates to MCF7. Kind of series: Antitumor activity against human MCF7 cells xenografted in NIH-3 mouse assessed as effect on tumor volume at 8 mg/kg, po for 29 days relative to control. On the set-up: dose 8 mg/kg. It is filed as functional, organism-based. Put shortly: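 MCF-7 cells (5x10^6 in 100μl PBS) injected intraperitoneally into NIH-III nude mice; after tumor induction, groups of n=10 dosed orally daily for 29 days at 8 or 16 mg/kg/day in 1% carboxymethyl cellulose (vehicle controls). Tumor diameter by vernier calipers every third day; volume = π/6×d³ (d mean diameter).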

For series [19], the system named is MCF7. Kind of series: Antitumor activity against human MCF7 cells xenografted in NIH-3 mouse assessed as reduction in PCNA level in tumor at 16 mg/kg, po for 25 days by Western blot analysis. It is filed as functional, organism-based. Also noted: dose 16 mg/kg.
Series [20] has as its system MCF7. As to the kind of experiment: Inhibition of VEGF expression in human MCF7 cells at 5 uM by ELISA. It is filed as functional, cell-based.
Series [21] concerns the target Epidermal growth factor receptor (Homo sapiens) (UniProt P00533). As to the kind of experiment: Inhibition of EGF-induced EGFR phosphorylation at Tyr1148 in human MDA-MB-231 cells at 1 uM by ELISA. It is filed as cell-based.
Series [22] shares this target. Kind of series: Inhibition of EGF-induced EGFR phosphorylation at Tyr992 in human MCF7 cells at 1 uM by ELISA. It is filed as cell-based.
The target of series [23] is Signal transducer and activator of transcription 3 (Homo sapiens) (UniProt P40763). Kind of series: Inhibition of EGF-induced STAT3 phosphorylation in human MCF7 cells at 1 uM by ELISA. It is filed as cell-based.
Series [24] has as its target Mitogen-activated protein kinase; ERK1/ERK2 (Homo sapiens) (UniProt P27361+P28482). Kind of series: Inhibition of basal level ERK1/2 phosphorylation in human MCF7 cells at 1 uM by ELISA. Type of series: cell-based.
For series [25], the system named is MDA-MB-231. Kind of series: Antiinvasion activity in human MDA-MB-231 cells assessed as inhibition of EGF-induced cell invaded to matrigel coated invasion chamber at 1 uM after 24 hrs by Transwell invasion assay. Type of series: functional, cell-based. Put shortly: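 Transwell matrigel invasion (8 µm pore): cells at 1x10^5 cells/mL in 2% FBS medium in upper chamber; lower chamber medium with 1µM compound and EGF 100ng/ml; 24 h. Invaded cells on filter underside fixed, crystal-violet stained, counted in six random fields at 20×, dye dissolved in 0.1% SDS read at 540nm; triplicate chambers.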

Series [26] relates to MDA-MB-231. Kind of series: Inhibition of basal cell migration in human MDA-MB-231 cells assessed as […] at 1 uM after 24 hrs by wound healing assay. It is filed as functional, cell-based.

Active and inactive are the calls of the source. No cut-off for these calls is given here.

As usually defined, the EC50 is the concentration giving half of the maximal effect. Low readings indicate greater potency, high ones weaker potency. As a reminder, the inhibition in vivo is the percentage by which the read-out fell short of the control.

Epidermal growth factor receptor (Homo sapiens), sequence (P00533 whole entry): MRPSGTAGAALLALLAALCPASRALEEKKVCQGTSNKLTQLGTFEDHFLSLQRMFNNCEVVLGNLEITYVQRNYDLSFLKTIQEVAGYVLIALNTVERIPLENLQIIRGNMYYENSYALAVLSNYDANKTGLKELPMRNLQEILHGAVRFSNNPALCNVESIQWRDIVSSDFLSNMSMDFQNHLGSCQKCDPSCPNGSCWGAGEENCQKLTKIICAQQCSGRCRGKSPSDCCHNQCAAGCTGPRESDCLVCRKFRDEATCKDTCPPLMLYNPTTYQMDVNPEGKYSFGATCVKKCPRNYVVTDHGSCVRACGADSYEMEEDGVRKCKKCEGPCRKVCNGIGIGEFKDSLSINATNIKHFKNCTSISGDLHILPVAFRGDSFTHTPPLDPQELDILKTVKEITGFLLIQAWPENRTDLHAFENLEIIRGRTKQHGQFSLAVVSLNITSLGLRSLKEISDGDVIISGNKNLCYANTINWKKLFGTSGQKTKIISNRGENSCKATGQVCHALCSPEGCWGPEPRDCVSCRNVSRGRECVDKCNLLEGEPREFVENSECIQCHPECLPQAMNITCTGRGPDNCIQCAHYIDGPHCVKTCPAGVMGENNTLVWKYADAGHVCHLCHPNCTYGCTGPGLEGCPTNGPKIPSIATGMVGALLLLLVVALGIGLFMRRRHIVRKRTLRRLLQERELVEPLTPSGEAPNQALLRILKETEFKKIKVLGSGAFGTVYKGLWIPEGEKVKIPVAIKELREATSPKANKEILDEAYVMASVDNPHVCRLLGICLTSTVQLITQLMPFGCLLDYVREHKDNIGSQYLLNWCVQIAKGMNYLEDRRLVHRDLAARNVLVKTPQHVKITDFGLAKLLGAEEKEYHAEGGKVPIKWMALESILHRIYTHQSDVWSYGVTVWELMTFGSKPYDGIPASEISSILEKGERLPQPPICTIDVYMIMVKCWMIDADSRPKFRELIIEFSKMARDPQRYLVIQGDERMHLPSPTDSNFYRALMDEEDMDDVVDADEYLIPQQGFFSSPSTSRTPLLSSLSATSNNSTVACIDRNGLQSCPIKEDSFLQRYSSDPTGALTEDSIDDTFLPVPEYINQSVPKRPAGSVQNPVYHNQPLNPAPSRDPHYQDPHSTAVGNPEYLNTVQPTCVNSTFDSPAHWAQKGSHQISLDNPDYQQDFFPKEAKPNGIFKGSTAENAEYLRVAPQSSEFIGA
Signal transducer and activator of transcription 3 (Homo sapiens), sequence (P40763 whole entry): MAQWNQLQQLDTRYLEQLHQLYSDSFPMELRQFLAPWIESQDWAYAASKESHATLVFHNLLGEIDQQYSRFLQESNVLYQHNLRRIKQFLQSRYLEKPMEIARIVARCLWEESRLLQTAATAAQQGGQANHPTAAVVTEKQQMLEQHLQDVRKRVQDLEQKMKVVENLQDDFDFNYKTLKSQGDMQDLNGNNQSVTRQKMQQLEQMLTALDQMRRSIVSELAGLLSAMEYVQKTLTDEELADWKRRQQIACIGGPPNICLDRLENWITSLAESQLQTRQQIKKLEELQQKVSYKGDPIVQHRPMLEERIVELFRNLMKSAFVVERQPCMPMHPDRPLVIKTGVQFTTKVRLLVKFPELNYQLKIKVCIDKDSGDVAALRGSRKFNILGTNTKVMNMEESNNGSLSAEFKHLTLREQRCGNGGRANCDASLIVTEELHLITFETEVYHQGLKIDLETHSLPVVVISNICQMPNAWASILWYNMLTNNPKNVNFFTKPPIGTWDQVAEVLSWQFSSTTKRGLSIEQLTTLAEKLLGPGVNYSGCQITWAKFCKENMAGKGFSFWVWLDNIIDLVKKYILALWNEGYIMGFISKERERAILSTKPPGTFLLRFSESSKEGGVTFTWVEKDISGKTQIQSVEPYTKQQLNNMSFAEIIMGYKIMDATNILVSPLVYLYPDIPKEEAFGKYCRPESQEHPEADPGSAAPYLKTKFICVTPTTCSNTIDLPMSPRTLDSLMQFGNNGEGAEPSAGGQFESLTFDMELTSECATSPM
Focal adhesion kinase 1 (Homo sapiens), sequence (Q05397 2-1052 limits assumed): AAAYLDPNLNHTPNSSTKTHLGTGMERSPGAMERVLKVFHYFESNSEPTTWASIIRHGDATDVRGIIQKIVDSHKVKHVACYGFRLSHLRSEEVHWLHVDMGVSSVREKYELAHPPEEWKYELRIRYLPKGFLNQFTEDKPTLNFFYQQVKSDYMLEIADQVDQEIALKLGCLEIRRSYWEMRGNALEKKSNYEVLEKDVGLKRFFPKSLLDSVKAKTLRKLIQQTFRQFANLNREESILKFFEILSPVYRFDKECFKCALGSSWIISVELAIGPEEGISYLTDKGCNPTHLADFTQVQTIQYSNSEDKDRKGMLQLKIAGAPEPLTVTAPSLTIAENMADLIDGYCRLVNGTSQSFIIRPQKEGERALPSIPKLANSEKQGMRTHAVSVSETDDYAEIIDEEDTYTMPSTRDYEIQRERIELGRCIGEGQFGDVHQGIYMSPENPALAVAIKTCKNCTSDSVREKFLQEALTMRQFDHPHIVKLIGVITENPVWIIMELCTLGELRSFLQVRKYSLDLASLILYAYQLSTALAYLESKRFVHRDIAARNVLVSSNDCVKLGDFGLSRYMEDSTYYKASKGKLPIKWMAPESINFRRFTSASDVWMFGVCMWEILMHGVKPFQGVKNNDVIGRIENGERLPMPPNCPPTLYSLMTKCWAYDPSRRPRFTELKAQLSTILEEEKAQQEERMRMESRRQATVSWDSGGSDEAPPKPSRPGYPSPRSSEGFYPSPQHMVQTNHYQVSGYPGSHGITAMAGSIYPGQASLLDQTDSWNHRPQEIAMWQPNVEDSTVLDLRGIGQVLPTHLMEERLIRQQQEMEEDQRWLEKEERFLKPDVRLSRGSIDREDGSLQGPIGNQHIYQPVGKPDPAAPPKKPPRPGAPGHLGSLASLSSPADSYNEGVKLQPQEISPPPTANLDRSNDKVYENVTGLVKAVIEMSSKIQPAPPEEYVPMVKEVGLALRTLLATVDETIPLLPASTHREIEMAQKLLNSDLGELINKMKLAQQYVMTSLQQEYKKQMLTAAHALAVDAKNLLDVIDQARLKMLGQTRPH
Mitogen-activated protein kinase; ERK1/ERK2 (Homo sapiens), sequence (P27361 whole entry, looked up): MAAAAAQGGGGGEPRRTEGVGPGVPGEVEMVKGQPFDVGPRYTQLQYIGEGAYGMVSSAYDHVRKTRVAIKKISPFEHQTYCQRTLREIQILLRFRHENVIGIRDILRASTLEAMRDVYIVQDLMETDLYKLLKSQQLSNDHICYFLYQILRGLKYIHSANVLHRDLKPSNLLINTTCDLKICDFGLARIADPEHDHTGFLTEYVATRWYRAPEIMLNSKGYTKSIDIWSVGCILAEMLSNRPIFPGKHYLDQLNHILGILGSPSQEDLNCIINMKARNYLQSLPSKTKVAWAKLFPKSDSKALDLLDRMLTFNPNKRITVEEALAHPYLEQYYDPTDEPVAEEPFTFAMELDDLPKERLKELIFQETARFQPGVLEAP
Mitogen-activated protein kinase; ERK1/ERK2 (Homo sapiens), sequence (P28482 whole entry, looked up): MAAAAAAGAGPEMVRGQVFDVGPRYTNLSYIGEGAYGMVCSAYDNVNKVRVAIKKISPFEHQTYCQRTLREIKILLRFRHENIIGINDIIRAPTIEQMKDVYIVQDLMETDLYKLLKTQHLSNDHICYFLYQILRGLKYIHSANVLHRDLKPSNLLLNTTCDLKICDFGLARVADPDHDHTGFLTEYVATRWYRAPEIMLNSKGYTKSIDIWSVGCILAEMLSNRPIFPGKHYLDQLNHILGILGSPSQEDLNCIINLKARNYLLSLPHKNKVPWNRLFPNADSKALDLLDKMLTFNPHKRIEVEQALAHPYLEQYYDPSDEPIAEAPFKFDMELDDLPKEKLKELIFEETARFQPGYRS
Ribosomal protein S6 kinase beta-1 (Homo sapiens), sequence (P23443 whole entry, looked up): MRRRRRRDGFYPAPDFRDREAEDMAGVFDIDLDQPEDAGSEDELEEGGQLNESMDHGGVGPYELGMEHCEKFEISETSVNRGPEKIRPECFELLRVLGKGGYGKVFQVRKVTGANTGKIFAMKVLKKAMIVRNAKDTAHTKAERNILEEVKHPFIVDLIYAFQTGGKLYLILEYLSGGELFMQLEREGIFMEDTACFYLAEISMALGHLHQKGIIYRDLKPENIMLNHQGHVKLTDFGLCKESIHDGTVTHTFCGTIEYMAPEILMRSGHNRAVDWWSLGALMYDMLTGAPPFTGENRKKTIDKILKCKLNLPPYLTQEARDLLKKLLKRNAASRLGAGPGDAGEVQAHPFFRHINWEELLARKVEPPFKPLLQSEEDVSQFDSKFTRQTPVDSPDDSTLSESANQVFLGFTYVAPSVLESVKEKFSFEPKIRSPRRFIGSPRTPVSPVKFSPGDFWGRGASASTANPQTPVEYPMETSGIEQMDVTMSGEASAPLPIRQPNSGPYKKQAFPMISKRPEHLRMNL
Plasminogen activator inhibitor 1 (Homo sapiens), sequence (P05121 whole entry): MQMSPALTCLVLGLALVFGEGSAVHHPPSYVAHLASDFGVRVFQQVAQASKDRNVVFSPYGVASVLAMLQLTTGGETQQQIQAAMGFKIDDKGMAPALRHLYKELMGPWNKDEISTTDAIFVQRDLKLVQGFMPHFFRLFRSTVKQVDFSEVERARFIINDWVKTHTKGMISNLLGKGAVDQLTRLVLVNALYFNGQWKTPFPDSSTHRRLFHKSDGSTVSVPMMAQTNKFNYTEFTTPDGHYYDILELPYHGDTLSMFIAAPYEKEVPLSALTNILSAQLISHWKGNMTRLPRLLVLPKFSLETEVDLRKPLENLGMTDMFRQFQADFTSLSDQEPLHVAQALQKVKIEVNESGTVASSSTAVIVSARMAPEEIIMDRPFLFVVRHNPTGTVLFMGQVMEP

`CCN(CC)CCO/N=C(\c1ccc(SC)cc1)c1cccc2ccccc12.O=C(O)C(=O)O` registered an EC50 in the series with Ishikawa of 12 µM. For the same molecule, the Activity in the series with MDA-MB-231 [1] was 6.22%; with MDA-MB-231 [2], 3.65%; in the series on Mus musculus, “Non-toxic”; with MCF7 [4], more than 50%. Moreover, the inhibition in vivo at 16 mg/kg in the series with MCF7 [3] is 50%.
On to `CCN(CC)CCO/N=C(\c1ccc(SC)cc1)c1cccc2ccccc12`, for which the inhibition entry (in [5]; in [6]; in series [7]; in the series with MCF7 [18]; in the series with MCF7 [20]) was “inactive” in each case. Also, the inhibition result (in [8]; in series [9]; in series [10]; in the series with MDA-MB-231 [16]; with MDA-MB-231 [17]; in the series on MCF7 [19]) was “Active” each time. Further, the inhibition entry (in series [21]; in series [22]; in series [23]; in series [24]; in the series on MDA-MB-231 [25]; in the series with MDA-MB-231 [26]) was “Active” in each case. The result in the series on MDA-MB-231 [11], with MDA-MB-231 [12] and with MCF7 [13] was Active. In addition, the result in the series with MCF7 [14] and in the series on MDA-MB-231 [15] was inactive.
